Assay results as given in article PMC9468552 (Clinical and Translational Science, 2022).
Like-named read-outs stand apart in the source and are kept apart here.

How the values were obtained:
[1] = molecular target: T1, CYP3A4 (Homo sapiens, UniProt P08684); assay: Study 008: effect of EDP‐305 on combined oral contraceptive; format: in vivo; conditions: for AUC0,t, Geo LSMean ratio (90% CI) / Cmax, Geo LSMean ratio (90% CI): OC + EDP‐305 vs OC alone; for AUC(0-t) / Cmax: human, plasma, oral, Geo LSMean, day 21; for AUC(0-t): AUC0,t; for Peak and systemic exposures (Cmax and AUC0‐τ), OC + EDP‐305 vs OC alone: in words
T1 sequence (P08684 whole entry): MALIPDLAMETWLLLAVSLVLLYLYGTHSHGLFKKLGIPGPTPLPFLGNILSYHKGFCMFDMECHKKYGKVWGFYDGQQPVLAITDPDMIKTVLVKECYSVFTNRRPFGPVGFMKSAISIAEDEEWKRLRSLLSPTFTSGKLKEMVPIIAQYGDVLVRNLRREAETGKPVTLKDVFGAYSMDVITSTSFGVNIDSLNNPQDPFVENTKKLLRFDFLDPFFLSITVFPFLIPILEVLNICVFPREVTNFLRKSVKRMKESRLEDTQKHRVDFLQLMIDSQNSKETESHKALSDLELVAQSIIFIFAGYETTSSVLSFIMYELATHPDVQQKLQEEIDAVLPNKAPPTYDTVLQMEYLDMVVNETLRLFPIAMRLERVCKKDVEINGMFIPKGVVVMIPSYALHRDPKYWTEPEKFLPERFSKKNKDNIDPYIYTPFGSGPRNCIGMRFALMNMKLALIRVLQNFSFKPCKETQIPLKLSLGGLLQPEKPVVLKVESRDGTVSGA

[2] = molecular target: T1, CYP3A4; assay: Study 004: DDI of EDP‐305; format: in vivo; conditions: for Cmax: human, plasma, oral, Geo LSMean
[3] = molecular target: P‐gp (Homo sapiens, UniProt P08183); format: in vivo
P‐gp (Homo sapiens, UniProt P08183), sequence (P08183 whole entry): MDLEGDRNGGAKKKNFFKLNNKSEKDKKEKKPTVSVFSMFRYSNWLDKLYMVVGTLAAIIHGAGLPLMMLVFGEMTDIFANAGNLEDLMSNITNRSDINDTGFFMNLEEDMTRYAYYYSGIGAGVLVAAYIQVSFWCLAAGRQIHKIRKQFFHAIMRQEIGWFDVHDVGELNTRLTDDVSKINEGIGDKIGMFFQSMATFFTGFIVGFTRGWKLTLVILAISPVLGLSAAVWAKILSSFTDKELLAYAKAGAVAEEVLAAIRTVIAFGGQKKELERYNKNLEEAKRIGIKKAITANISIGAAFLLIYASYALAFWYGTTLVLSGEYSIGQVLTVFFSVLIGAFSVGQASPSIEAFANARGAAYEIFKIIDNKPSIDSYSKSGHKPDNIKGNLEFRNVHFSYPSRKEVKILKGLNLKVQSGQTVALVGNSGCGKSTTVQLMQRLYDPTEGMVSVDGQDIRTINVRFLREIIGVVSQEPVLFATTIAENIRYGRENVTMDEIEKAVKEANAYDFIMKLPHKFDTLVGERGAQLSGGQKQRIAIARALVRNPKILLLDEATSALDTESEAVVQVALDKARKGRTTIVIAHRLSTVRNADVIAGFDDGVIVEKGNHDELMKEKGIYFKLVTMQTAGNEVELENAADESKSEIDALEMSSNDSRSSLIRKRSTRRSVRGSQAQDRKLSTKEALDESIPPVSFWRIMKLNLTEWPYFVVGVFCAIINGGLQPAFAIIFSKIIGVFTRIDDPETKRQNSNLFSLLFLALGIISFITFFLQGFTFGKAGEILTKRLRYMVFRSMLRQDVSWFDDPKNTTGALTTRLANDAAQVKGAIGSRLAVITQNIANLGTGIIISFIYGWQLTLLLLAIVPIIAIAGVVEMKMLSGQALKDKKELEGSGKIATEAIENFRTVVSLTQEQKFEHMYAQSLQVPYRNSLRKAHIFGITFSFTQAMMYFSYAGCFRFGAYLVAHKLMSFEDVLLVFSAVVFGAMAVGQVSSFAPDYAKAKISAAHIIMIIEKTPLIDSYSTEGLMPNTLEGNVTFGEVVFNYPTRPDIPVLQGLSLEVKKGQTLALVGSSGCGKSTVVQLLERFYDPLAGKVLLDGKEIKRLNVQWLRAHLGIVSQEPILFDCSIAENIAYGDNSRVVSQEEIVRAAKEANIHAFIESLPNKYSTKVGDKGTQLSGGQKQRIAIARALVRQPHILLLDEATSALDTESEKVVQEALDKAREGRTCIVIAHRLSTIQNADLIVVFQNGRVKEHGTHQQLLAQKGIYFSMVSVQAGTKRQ

[4] = Study 004: trough levels of EDP‐305 and metabolites with and without probes; format: in vivo, human
Method in brief: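 Healthy volunteers received single oral midazolam 2 mg and caffeine 200 mg on days 1 and 12, and rosuvastatin 20 mg on days 2 and 13. EDP‐305 was given as a 10 mg/30 ml oral suspension each morning on days 5–15 after an overnight fast. Predose troughs were drawn on days 5, 8 and 10–17. Parent and metabolites were measured by LC–MS/MS (range 0.0300–30.0 ng/ml).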

[5] = test system: CYP1A2, 2B6, and 3A4; conditions: preclinical studies; cited from earlier work
[6] = relative bioavailability assessment; ref data on file; cited from earlier work
[7] = test system: cytochrome (CYP) 1A2, 2B6, 2C8, 2C9, 2C19, 2D6, and 3A4 isoenzymes; conditions: standard hepatic microsome studies; preclinical studies; cited from earlier work
[8] = Safety/tolerability in the four DDI studies; format: in vivo, human; conditions: all four studies
[9] = radiolabeled mass balance study; ref data on file; Enanta Pharmaceuticals; cited from earlier work
[10] = test system: BCRP; conditions: in vitro; ref data on file; cited from earlier work
[11] = same dose/formulation; ref data on file; cited from earlier work
[12] = test system: OATP1B1 and OATP1B3; conditions: in vitro; ref data on file; cited from earlier work
[13] = molecular target: T1, CYP3A4; format: in vivo
[14] = molecular target: T2, CYP1A2 (Homo sapiens, UniProt P05177); assay: Study 004: DDI of EDP‐305; format: in vivo; conditions: for Cmax: human, plasma, oral, Geo LSMean
T2 sequence (P05177 1-516): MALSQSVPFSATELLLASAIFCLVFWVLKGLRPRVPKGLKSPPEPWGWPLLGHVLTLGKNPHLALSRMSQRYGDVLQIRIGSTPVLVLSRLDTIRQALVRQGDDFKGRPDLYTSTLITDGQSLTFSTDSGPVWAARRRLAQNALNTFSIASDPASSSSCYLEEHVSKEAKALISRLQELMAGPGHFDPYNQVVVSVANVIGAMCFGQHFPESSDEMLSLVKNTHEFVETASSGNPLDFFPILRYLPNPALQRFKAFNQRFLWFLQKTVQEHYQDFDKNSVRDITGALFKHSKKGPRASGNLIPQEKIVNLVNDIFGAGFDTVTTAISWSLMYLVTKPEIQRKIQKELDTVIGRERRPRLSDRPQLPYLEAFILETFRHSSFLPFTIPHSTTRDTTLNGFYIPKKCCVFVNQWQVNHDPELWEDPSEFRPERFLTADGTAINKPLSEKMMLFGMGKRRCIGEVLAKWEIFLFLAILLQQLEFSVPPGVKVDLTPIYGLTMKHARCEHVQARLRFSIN

[15] = 12‐week phase II study, 132 non‐cirrhotic patients; cited from earlier work
[16] = molecular target: T1, CYP3A4; format: in vivo; remark: listed apart in the source
[17] = molecular target: T1, CYP3A4; format: in vivo; remark: listed apart in the source
Method in brief: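 Healthy subjects in a separate part took oral rifampin 600 mg once daily on days 5–16. EDP‐305 10 mg suspension was given on days 1 and 14 after a 10 h fast that continued ≥4 h postdose. Plasma was drawn predose and 0.5–12 h postdose, plus 24, 48 and 72 h before the morning rifampin dose. Analysis used LC–MS/MS and noncompartmental PK. A mixed model on ln values (subject random) gave the geometric LS mean ratio with 90% CI, with EDP‐305 alone as reference.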

[18] = test system: BSEP, MRP2, P‐gp, and BCRP transporters; conditions: in vitro; ref data on file; cited from earlier work
[19] = cited from earlier work
[20] = test system: messenger RNA (mRNA) for CYP1A2 and CYP3A4; conditions: incubation in liver microsomes (hepatocytes) in the presence of EDP‐305; preclinical studies; cited from earlier work
[21] = test system: P‐gp; conditions: in vitro; ref data on file; cited from earlier work
[22] = test system: OATP1B1/B3 and BCRP; assay: Study 004: DDI of EDP‐305; format: in vivo, human
[23] = OC + EDP‐305 2.5 mg tablet (test)
[24] = EDP‐305 5 mg tablet + quinidine 300 mg BID (test)
[25] = EDP‐305 5 mg tablet alone (reference)
[26] = EDP‐305 + quinidine vs EDP‐305 alone
[27] = EDP‐305 2.5 mg tablet co‐administered with OC
[28] = EDP‐305 10 mg + itraconazole 200 mg q.d. (test)
[29] = EDP‐305 10 mg alone (reference)
[30] = EDP‐305 + itraconazole vs EDP‐305 alone
[31] = EDP‐305 5 mg tablet + fluconazole 400 mg QD (test)
[32] = EDP‐305 10 mg + rifampin 600 mg q.d. (test)
[33] = EDP‐305 + rifampin vs EDP‐305 alone
[34] = caffeine + EDP‐305 vs caffeine alone
[35] = midazolam 2 mg + EDP‐305 10 mg (test)
[36] = midazolam + EDP‐305 vs midazolam alone
[37] = rosuvastatin + EDP‐305 vs rosuvastatin alone

SMILES: C#C[C@]1(O)CC[C@H]2[C@@H]3CCC4=CC(=NO)CC[C@@H]4[C@H]3CC[C@@]21CC (mixture of isomers) [norelgestromin]
- AUC0,t, Geo LSMean ratio (90% CI) [1]: 0.99 (0.92, 1.05)
- Cmax, Geo LSMean ratio (90% CI) [1]: 0.94 (0.86, 1.02)
- AUC(0-t) ([1]; OC alone (reference)): 25.9 ng·h/mL
- Cmax [1, 23]: 2.47 ng/mL
- Cmax ([1]; OC alone (reference)): 2.64 ng/mL
- Peak and systemic exposures (Cmax and AUC0‐τ), OC + EDP‐305 vs OC alone [1]: similar

SMILES: OCc1ncc2n1-c1ccc(Cl)cc1C(c1ccccc1F)=NC2 [1′‐hydroxymidazolam]
- GM AUCR0‐inf, metabolite‐to‐parent ratio ([2]; midazolam administered alone): 39.1%
- GM AUCR0‐inf, metabolite‐to‐parent ratio ([2]; midazolam administered with EDP‐305): 20.6%

SMILES: CC[C@H]1[C@@H](O)[C@@H]2[C@H](CC[C@]3(C)[C@@H]([C@H](C)CCNC(=O)NS(=O)(=O)c4ccc(C(C)(C)C)cc4)CC[C@@H]23)[C@@]2(C)CC[C@@H](O)C[C@@H]12 [EDP‐305]
- AUC0,inf, Geo LSMean [3, 24]: 367.17 ng·h/mL
- Cmax, Geo LSMean [3, 24]: 31.78 ng/mL
- AUC0,inf, Geo LSMean [3, 25]: 353.24 ng·h/mL
- Cmax, Geo LSMean [3, 25]: 31.64 ng/mL
- AUC0,inf, Geo LSMean ratio (90% CI) [3, 26]: 1.04 (0.95, 1.14)
- Cmax, Geo LSMean ratio (90% CI) [3, 26]: 1.00 (0.92, 1.10)
- effect on EDP‐305 peak or systemic exposure [3, 26]: no apparent effect
- effect on Tmax, Vd/F, CL/F, and t1/2 [3, 26]: minimal effect
- steady‐state concentrations achieved ([4]; EDP‐305 10 mg daily from day 5, majority of subjects): ≤ 12 days
- effect of co‐administered enzyme or transporter probes on PK ([4]; single doses of midazolam, caffeine, rosuvastatin): no apparent effect
- potential to induce CYP1A2, 2B6, and 3A4 [5]: low potential
- exposures of tablet compared to suspension [6]: approximately twofold higher
- potential to inhibit CYP 1A2, 2B6, 2C8, 2C9, 2C19, 2D6, and 3A4 [7]: low potential to inhibit
- tolerability [8]: well‐tolerated
- EDP‐305 in urine [9]: not detected
- mean recovery of total radioactivity in feces [9]: 78.7%
- mean recovery of total radioactivity in urine [9]: 1.42%
- BCRP substrate [10]: unlikely to be a BCRP substrate
- classification as CYP3A4 inhibitor from increase in midazolam AUC ([2]; increase in midazolam AUC less than twofold): weak inhibitor of CYP3A4
- exposures in patients with NASH versus healthy subjects [11]: approximately twofold higher
- geometric mean t1/2 [1, 27]: 9.6 h
- median Tmax [1, 27]: 4.0 h
- effect on serum progesterone levels ([1]; co‐administration of combined OC and EDP‑305): no effect
- inhibition of OATP1B1 and OATP1B3 [12]: the potential for EDP‐305 to inhibit
- AUC0,inf, Geo LSMean [13, 28]: 1891.47 ng·h/mL
- Cmax, Geo LSMean [13, 28]: 50.48 ng/mL
- AUC0,inf, Geo LSMean [13, 29]: 360.31 ng·h/mL
- Cmax, Geo LSMean [13, 29]: 31.25 ng/mL
- delayed Tmax [13, 30]: 2 fold
- longer t1/2 (increase) [13, 30]: 2.79 fold
- classification as CYP1A2 inhibitor from increase in caffeine AUC ([14]; increase in caffeine AUC less than twofold): weak inhibitor of CYP1A2
- efficacy in patients with fibrotic NASH [15]: reduced hepatic enzyme levels and liver fat
- AUC0,inf, Geo LSMean [16, 31]: 1537.60 ng·h/mL
- Cmax, Geo LSMean [16, 31]: 57.71 ng/mL
- AUC0,inf, Geo LSMean [16, 25]: 408.40 ng·h/mL
- Cmax, Geo LSMean [16, 25]: 32.73 ng/mL
- CL/F and Vd/F, change ([16]; EDP‐305 + fluconazole compared to EDP‐305 alone): decreased
- t1/2 increased ([16]; EDP‐305 + fluconazole relative to EDP‐305 alone): increased
- AUC0,inf, Geo LSMean [17, 32]: 137.92 ng·h/mL
- Cmax, Geo LSMean [17, 32]: 27.02 ng/mL
- AUC0,inf, Geo LSMean [17, 29]: 393.59 ng·h/mL
- Cmax, Geo LSMean [17, 29]: 29.62 ng/mL
- AUC0,inf, Geo LSMean ratio (90% CI) [17, 33]: 0.35 (0.30, 0.41)
- effect on EDP‐305 peak exposure [17, 33]: no apparent effect
- effect on Tmax [17, 33]: no apparent effect
- higher CL/F [17, 33]: 2.77 fold
- higher Vd/F [17, 33]: 1.79 fold
- shorter t1/2 [17, 33]: 0.35 fold
- total systemic exposure decreased [17, 33]: ~ 65%
- inhibition of BSEP, MRP2, P‐gp, and BCRP [18]: low potential to inhibit
- tolerability ([19]; single doses up to 80 mg, multiple daily doses up to 20 mg for 14 days): well‐tolerated
- steady‐state pharmacokinetics reached ([19]; visual inspection of trough concentrations, across all doses): ≤ 9 days
- effect on mRNA for CYP1A2 and CYP3A4 [20]: concentration‐dependent downregulation
- P‐gp substrate [21]: has potential to be a P‐gp substrate

SMILES: CC(C)c1nc(NS(C)(=O)=O)nc(-c2ccc(F)cc2)c1/C=C/[C@@H](O)C[C@@H](O)CC(=O)O [N‐desmethyl‐rosuvastatin]
- GM AUCR0‐inf, metabolite‐to‐parent ratio ([22]; rosuvastatin administered alone): 16.6%
- GM AUCR0‐inf, metabolite‐to‐parent ratio ([22]; rosuvastatin administered with EDP‐305): 11.2%

SMILES: Cn1c(=O)c2c(ncn2C)n(C)c1=O [caffeine]
- delayed Tmax (increase) [14, 34]: 50%
- effect on Vd/F [14, 34]: little effect
- increase in AUC0‐t [14, 34]: 1.90 fold
- longer t1/2 (increase) [14, 34]: 64%
- lower CL/F (decrease) [14, 34]: 45%
- Cmax ([14]; 200 mg, caffeine 200 mg alone (reference)): 4190 ng/mL
- Cmax ([14]; caffeine 200 mg + EDP‐305 10 mg (test)): 4720 ng/mL

SMILES: C#C[C@]1(O)CC[C@H]2[C@@H]3CCc4cc(O)ccc4[C@H]3CC[C@@]21C [ethinyl estradiol]
- AUC0,t, Geo LSMean ratio (90% CI) [1]: 1.08 (1.00, 1.16)
- Cmax, Geo LSMean ratio (90% CI) [1]: 1.08 (0.99, 1.19)
- AUC(0-t) ([1]; OC alone (reference)): 1.25 ng·h/mL
- Cmax [1, 23]: 0.148 ng/mL
- Cmax ([1]; OC alone (reference)): 0.137 ng/mL
- Peak and systemic exposures (Cmax and AUC0‐τ), OC + EDP‐305 vs OC alone [1]: similar

SMILES: C#C[C@]1(O)CC[C@H]2[C@@H]3CCC4=CC(=O)CC[C@@H]4[C@H]3CC[C@@]21CC [levonorgestrel]
- AUC0,t, Geo LSMean ratio (90% CI) [1]: 1.31 (1.23, 1.39)
- Cmax, Geo LSMean ratio (90% CI) [1]: 1.29 (1.21, 1.38)
- AUC(0-t) ([1]; OC alone (reference)): 57.2 ng·h/mL
- Cmax [1, 23]: 3.85 ng/mL
- Cmax ([1]; OC alone (reference)): 2.99 ng/mL

SMILES: Cc1ncc2n1-c1ccc(Cl)cc1C(c1ccccc1F)=NC2 [midazolam]
- Cmax ([2]; 2 mg, midazolam 2 mg alone (reference)): 7.51 ng/mL
- Cmax [2, 35]: 9.41 ng/mL
- AUC0,inf, Geo LSMean [2, 35]: 32.22 ng·h/mL
- delayed Tmax (increase) [2, 36]: 98%
- increase in AUC0‐t [2, 36]: 1.53 fold
- longer t1/2 (increase) [2, 36]: 34%
- lower CL/F (decrease) [2, 36]: 36%
- lower Vd/F (decrease) [2, 36]: 14%

SMILES: CC(C)c1nc(N(C)S(C)(=O)=O)nc(-c2ccc(F)cc2)c1/C=C/[C@@H](O)C[C@@H](O)CC(=O)O [rosuvastatin]
- Cmax ([22]; human, plasma, oral, Cmax, Geo LSMean, rosuvastatin 20 mg + EDP‐305 10 mg (test)): 5.59 ng/mL
- effect on Tmax [22, 37]: no apparent effect
- increase in AUC0‐t [22, 37]: 1.24 fold
- longer t1/2 (increase) [22, 37]: 17%
- lower CL/F (decrease) [22, 37]: 20%
